FGF22 binding: FGF22 (human) thermal shift binding; activity (Tm shift, normalised), % at 9.99 µM; Q9HCT0; 1.5% of 340,000 active; AID 651658; recombinant FGF22 thermal shift, SYPRO orange fluorescence; percent of sucrose octasulfate shift, DMSO zero;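 active means mean Tm shift, scaled 0 neutral to 100 positive control, at about 1.3% or above, every replicate too, limit read from the data; inconclusive means no clear call, values can overlap the other calls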
Target sequence (Q9HCT0 whole entry, looked up): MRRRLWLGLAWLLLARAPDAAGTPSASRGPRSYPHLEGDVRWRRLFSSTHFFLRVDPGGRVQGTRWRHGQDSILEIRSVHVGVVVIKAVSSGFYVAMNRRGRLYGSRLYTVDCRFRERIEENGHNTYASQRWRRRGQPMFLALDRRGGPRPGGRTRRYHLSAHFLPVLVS
EWS-Fli block: blocks EWS/Fli oncoprotein-driven transcription; inhibition, % at 12.6 µM; A673 NR0B1-luciferase reporter, viability-normalised; AID 651661; 0.67% of 350,000 active;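 active means mean inhibition of at least 50% after viability correction, with every replicate also passing that limit; inconclusive means mean reaches 50% but only one of two replicates passes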;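 further: firefly luciferase signal divided by Alamar Blue viability fluorescence both relative to DMSO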
PAX8 inh HTS: lowers PAX8-driven luciferase in RMG-I cells | 1.2% of 360,000 active | inhibition, % at 12.6 µM | RMG-I TPO-luciferase reporter, SteadyGlo, 24 h;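 active means mean replicate inhibition at least 60% with every replicate also reaching 60%; inconclusive means only one of the two criteria is met; inactive means mean below 60% and not all replicates reaching 60%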;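 further: luciferase light reporting Pax8 driven TPO promoter activity; plate controls were median of neutral control wells for no effect and mitoxantrone controls for full effect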
PGC1a acetyl inh: modulators of PGC1a acetylation; AID 651687; U2OS PGC1a acetylation, AlphaScreen anti-acetyl-lysine; with virally co-expressed GCN5 acetyltransferase; inhibition, % at 15.6 µM; 0.17% of 350,000 active;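 active means every replicate shows inhibition of at least 40%; inconclusive means mean inhibition at least 40% but some replicate below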;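 further: 0% = neutral control wells and 100% = positive control wells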
HIV Env fusion: inhibitors of HIV Env-mediated cell fusion; HeLa-JRFL Env/CEM21 cell fusion, luciferase; 1.1% of 360,000 active; AID 651610; inhibition, % at 12.3 µM;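 active means mean replicate inhibition score of at least 50 and every replicate individually at or above 50; inconclusive means only one of the two criteria met; inactive means mean below 50 and not all replicates reaching 50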;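 further: 0% = plate neutral controls and 100% = maraviroc near 300 nM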
FN deposition inh: fibronectin deposition inhibition | AID 743247 | 0.086% of 350,000 active | AH1F fibroblasts, Alexa488-fibronectin deposition fluorescence, overnight | inhibition, % at 12.6 µM;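 active means mean inhibition across replicates of 30% or more, regardless of how many single replicates reach that level; inconclusive means mean under 30% yet at least half of replicates reach 30%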;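 further: positive control wells lacked labelled fibronectin entirely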
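Measured by – fluorescence 485/525 nm · System – AH1F fibroblast monolayer, labelled fibronectin deposition · Amount – 10000 cells per well · Buffer or medium – serum-reduced DMEM (2% serum) · Doses – single dose, pinned · Also added – fluorescent fibronectin at 24 nM final · Schedule – 1 h cell attachment, overnight exposure to compound and label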
Active calls of the source: *; [ ] = another dose, or the depositor's remark. Sampled rows, rich in hits. Any-hit rate of the full collection: about 3.1%.

NC(=S)NN=Cc1nccc2c(C(F)(F)C(F)(F)C(F)(F)F)cccc12 was read as FGF22 binding -0.3, EWS-Fli block 37.2, PAX8 inh HTS 74.9*, PGC1a acetyl inh 4.6, HIV Env fusion -6.6 and FN deposition inh 12.7.
Oc1ccccc1C(Nc1nccs1)c1ccc2cccnc2c1O (centres undefined) was read as FGF22 binding 0.1, EWS-Fli block -6.3, PAX8 inh HTS 58.7, PGC1a acetyl inh 11.4, HIV Env fusion 59.9* and FN deposition inh 15.3.
Screening CCN(CC)c1ccc(C2=NNC(=O)CC2C)cc1[N+](=O)[O-] (centres undefined) returned PGC1a acetyl inh 8.1, HIV Env fusion 87.5* and FN deposition inh -3.9.
Cc1ccc(-n2ncc3c(=O)n(CC(=O)N4CCN(C(=O)c5ccco5)CC4)cnc32)cc1 was read as FGF22 binding -0.1, EWS-Fli block 1.2, PAX8 inh HTS 73.0*, PGC1a acetyl inh 4.4 and FN deposition inh -2.2.
Screening O=C(Cc1nc2ccccc2[nH]1)c1cccc([N+](=O)[O-])c1 returned FGF22 binding 40.7, EWS-Fli block 45.8, PAX8 inh HTS 62.1*, HIV Env fusion 73.4* and FN deposition inh -5.3.
`C[C@H](CO)N1C[C@H](C)[C@H](CN(C)C(=O)N[C@H](C)c2ccccc2)OCc2ccccc2-c2c(n(C)c3ccccc23)C1=O` gave FGF22 binding 0.0, EWS-Fli block -1.2, PAX8 inh HTS -7.4, PGC1a acetyl inh 9.6, HIV Env fusion 74.6* and FN deposition inh -2.5.
For O=C(O)c1ccc(NC2=C/C(=N/S(=O)(=O)c3ccccc3)c3ccccc3C2=O)cc1 the results were FGF22 binding -0.8, EWS-Fli block 26.8, PAX8 inh HTS 79.8*, PGC1a acetyl inh 3.5 and HIV Env fusion inconclusive.
For O=C(C[C@H]1C[C@H]2c3cc(NS(=O)(=O)c4ccc(F)cc4)ccc3O[C@H]2[C@@H](CO)O1)NCc1cc(F)ccc1F the results were FGF22 binding 0.1, EWS-Fli block 13.1, PGC1a acetyl inh 0.5 and FN deposition inh 7.3.
Screening CCCC(=O)Nc1ccc(Cl)c(NC(=S)NC(=O)c2cc3ccccc3o2)c1 returned FGF22 binding 0.1, EWS-Fli block 4.7, PAX8 inh HTS 72.8* and FN deposition inh 5.3.
C[C@@H]1CCCCO[C@H](CN(C)CC2CCCCC2)[C@H](C)CN([C@@H](C)CO)C(=O)c2cc(NC(=O)Nc3ccccc3)ccc2O1 was read as FGF22 binding -0.1, EWS-Fli block 18.7, PAX8 inh HTS 78.4*, PGC1a acetyl inh -2.8, HIV Env fusion 10.1[16.7 µM] and FN deposition inh 0.5.
Screening Cc1ccc2c(c1)N(C)/C(=C/c1cccc[n+]1C)S2 returned FGF22 binding 0.0, EWS-Fli block 40.8, PAX8 inh HTS 79.0*, HIV Env fusion 40.0 and FN deposition inh -13.1.
For Cc1ccc(-c2ccc3c(c2)O[C@@H](CN(C)Cc2ccncc2)[C@H](C)CN([C@H](C)CO)S3(=O)=O)cc1 the results were FGF22 binding -0.4, EWS-Fli block 74.2*, PGC1a acetyl inh 8.9, HIV Env fusion 89.9*[16.7 µM] and FN deposition inh 19.6.
For C/C(=N\NC(=O)COc1ccc(C(C)(C)C)cc1)c1ccc(N2CCOCC2)cc1 the results were FGF22 binding 44.0*, EWS-Fli block -3.1, PAX8 inh HTS 1.0, HIV Env fusion 19.6 and FN deposition inh -12.5.
Screening COc1cccc(-c2ccc3c(c2)[C@H]2[C@H](CCN2C(=O)C2CCCC2)[C@@H](CO)N3)c1 returned EWS-Fli block 4.2, PGC1a acetyl inh 1.4 and FN deposition inh -0.6.
CC(C)(C)c1ccc(C(=O)c2c[nH]c(C(=O)NCc3cccnc3)c2)cc1 was read as PGC1a acetyl inh -257.1, HIV Env fusion 31.4 and FN deposition inh 2.3.
Screening Cc1oc(-c2cccc(Cl)c2)nc1CN1CCCC(C(=O)NC(C)c2ccc3c(c2)OCCO3)C1 (centres undefined) returned EWS-Fli block 7.7, PAX8 inh HTS 39.0, PGC1a acetyl inh 8.6, HIV Env fusion 84.4* and FN deposition inh 11.9.
Screening CC(NC(=O)c1cc(S(=O)(=O)N(C)C)ccc1N1CCCC1)C1CC2CCC1C2 (centres undefined) returned FGF22 binding 0.0, EWS-Fli block 2.9, PAX8 inh HTS 4.2, PGC1a acetyl inh -5.9, HIV Env fusion 71.5* and FN deposition inh 2.5.
Screening O=C(NCCN1CCOCC1)c1ccc(Cl)c(Cl)c1 returned FGF22 binding 0.1, EWS-Fli block -4.0, PAX8 inh HTS 2.7, PGC1a acetyl inh -4.9, HIV Env fusion 3.0 and FN deposition inh -5.0.
Screening C[C@H]1CN([C@@H](C)CO)C(=O)c2cc(NS(=O)(=O)c3ccccc3)ccc2O[C@@H]1CN(C)S(=O)(=O)c1cn(C)cn1 returned FGF22 binding -0.1, EWS-Fli block -5.4, PAX8 inh HTS 12.0, PGC1a acetyl inh 10.1 and HIV Env fusion -19.3[16.7 µM].
For COC(=O)C1=C(C)N(Cc2ccccc2)C(=NCc2ccccc2)N[C@H]1c1ccccc1 the results were FGF22 binding 0.0, EWS-Fli block 17.9, PAX8 inh HTS 5.6, PGC1a acetyl inh -1.6, HIV Env fusion -153.0 and FN deposition inh 7.8.
Screening C[C@H](CO)N1C[C@H](C)[C@H](CN(C)Cc2cccnc2)Oc2ncc(-c3ccc(C#N)cc3)cc2C1=O returned FGF22 binding -0.1, EWS-Fli block 0.6, PGC1a acetyl inh -6.3, HIV Env fusion -6.0[16.7 µM] and FN deposition inh 0.5.
`Cc1noc(C)c1NC(=O)N(C)C[C@@H]1OCCCC[C@H](C)Oc2ccc(NC(=O)Cc3ccccc3)cc2C(=O)N([C@H](C)CO)C[C@H]1C` gave FGF22 binding -0.3, EWS-Fli block 2.2, PGC1a acetyl inh 0.0 and HIV Env fusion -3.7[16.7 µM].
For CS(=O)(=O)Nc1ccc2c(c1)[C@H]1C[C@@H](CC(=O)NCc3cccnc3)O[C@@H](CO)[C@H]1O2 the results were FGF22 binding -0.1, EWS-Fli block -3.2, PAX8 inh HTS -1.3, PGC1a acetyl inh -14.5, HIV Env fusion -13.6[16.7 µM] and FN deposition inh -3.1.
For Cc1nc2ccc(N=NC3=C(O)CC(C)(C)CC3=O)cc2s1 the results were EWS-Fli block -42.0, PAX8 inh HTS 8.2 and HIV Env fusion -10.2.
For Cn1cc(/C=N/n2cnc3scc(-c4ccc(Cl)cc4)c3c2=O)c2ccccc21 the results were PAX8 inh HTS 64.8*, PGC1a acetyl inh 18.7, HIV Env fusion -275.2 and FN deposition inh 11.9.
